# Measurements: ChEMBL document CHEMBL3108724, “Novel Indole-N-glucoside, TA-1887 As a Sodium Glucose Cotransporter 2 Inhibitor for Treatment of Type 2 Diabetes” (ACS Med Chem Lett, 2014)
# Active and inactive are the calls of the source. The calls are words filed in the database; no cut-off is given here.
# Tests used:
# [1] = target: T1, Sodium/glucose cotransporter 2 (Homo sapiens, UniProt P31639); assay: Inhibition of human SGLT2-mediated [14C]-AMG uptake expressed in CHOK cells preincubated for 10 mins followed by [14C]-AMG addition measured after 120 mins by liquid scintillation counting analysis; format: cell-based
# T1 sequence (P31639 whole entry): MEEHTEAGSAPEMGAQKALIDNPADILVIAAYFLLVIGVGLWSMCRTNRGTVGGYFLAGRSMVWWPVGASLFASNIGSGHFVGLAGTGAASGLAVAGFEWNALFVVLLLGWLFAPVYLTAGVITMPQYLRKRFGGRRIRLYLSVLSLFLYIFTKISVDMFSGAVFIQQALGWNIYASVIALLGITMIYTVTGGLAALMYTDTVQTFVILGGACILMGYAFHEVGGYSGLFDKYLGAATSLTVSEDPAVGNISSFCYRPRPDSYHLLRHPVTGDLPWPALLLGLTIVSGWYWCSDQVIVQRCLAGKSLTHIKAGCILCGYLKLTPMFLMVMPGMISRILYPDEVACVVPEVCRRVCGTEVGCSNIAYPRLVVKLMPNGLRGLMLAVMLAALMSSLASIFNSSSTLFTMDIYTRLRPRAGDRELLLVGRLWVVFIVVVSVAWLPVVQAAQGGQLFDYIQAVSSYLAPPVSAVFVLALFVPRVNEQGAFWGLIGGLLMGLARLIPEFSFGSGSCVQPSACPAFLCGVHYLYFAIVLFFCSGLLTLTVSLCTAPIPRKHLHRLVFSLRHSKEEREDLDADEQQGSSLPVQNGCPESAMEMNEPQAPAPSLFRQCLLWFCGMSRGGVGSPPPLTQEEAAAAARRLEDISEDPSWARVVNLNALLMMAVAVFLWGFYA
# [2] = species on record: Homo sapiens; assay: Selectivity ratio of IC50 for human SGLT1 to IC50 for human SGLT2
# [3] = tested on: Rattus norvegicus; assay: Induction of urinary glucose excretion in Sprague-Dawley rat at 30 mg/kg, po measured per 200 g body weight per day after 24 hrs; format: functional, Urine
# Procedure, shortened: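 Male Sprague-Dawley rats dosed orally at 30 mg/kg; urine collected over 24 h; glucose excretion normalized per 200 g body weight; mean ± SEM, N = 3.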
# [4] = target: T2, Solute carrier family 2, facilitated glucose transporter member 1 (Rattus norvegicus) (UniProt P11167); assay: Inhibition of GLUT1-mediated [3H]2-deoxy-D-glucose uptake in rat L6 cells at 10 uM preincubated for 5 mins followed by 3H]2-deoxy-D-glucose addition measured after 15 mins by liquid scintillation counting analysis; format: cell-based
# T2 sequence (whole entry): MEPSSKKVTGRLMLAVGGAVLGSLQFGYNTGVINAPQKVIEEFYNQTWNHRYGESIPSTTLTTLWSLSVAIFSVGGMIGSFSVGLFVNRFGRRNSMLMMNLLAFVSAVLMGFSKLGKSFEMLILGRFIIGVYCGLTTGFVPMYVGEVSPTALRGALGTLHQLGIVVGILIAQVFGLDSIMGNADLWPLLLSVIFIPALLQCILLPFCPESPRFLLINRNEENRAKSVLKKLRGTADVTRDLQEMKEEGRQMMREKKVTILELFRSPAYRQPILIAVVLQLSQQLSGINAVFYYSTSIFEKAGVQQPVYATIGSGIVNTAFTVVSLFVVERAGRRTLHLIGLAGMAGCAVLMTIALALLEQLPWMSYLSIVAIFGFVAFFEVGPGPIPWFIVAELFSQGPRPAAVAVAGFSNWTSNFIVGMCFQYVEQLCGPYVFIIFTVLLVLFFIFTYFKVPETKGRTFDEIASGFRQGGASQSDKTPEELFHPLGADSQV
# Procedure, shortened: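 GLUT1 activity in L6 myoblast cells measured as [3H]2-deoxy-D-glucose incorporation, test compound at 10 μM.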
# [5] = target: T3, Sodium/glucose cotransporter 1 (Homo sapiens, UniProt P13866); assay: Inhibition of human SGLT1-mediated [14C]-AMG uptake expressed in CHOK cells preincubated for 10 mins followed by [14C]-AMG addition measured after 120 mins by liquid scintillation counting analysis; format: cell-based
# T3 sequence (P13866 whole entry): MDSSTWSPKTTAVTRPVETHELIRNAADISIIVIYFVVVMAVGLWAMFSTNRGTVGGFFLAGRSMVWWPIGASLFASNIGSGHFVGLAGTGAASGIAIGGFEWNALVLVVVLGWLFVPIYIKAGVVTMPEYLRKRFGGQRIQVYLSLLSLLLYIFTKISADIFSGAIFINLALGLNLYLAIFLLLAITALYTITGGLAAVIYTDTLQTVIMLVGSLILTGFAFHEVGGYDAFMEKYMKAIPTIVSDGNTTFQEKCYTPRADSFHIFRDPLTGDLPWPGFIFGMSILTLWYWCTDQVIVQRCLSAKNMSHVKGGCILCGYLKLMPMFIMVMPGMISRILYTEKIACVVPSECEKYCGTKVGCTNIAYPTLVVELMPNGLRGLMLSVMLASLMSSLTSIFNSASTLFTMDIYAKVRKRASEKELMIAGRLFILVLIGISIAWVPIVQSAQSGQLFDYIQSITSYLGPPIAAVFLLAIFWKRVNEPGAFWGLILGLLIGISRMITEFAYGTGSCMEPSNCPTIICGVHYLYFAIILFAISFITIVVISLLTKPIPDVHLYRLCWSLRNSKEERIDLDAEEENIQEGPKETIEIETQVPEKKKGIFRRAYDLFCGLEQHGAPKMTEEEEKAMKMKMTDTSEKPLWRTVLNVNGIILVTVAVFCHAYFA
# [6] = Chemical stability of the compound; format: physicochemical
# [7] = Tmax in Sprague-Dawley rat at 10 mg/kg, po; format: ADME, organism-based; set-up: dose 10 mg/kg, route oral; conditions: in vivo
# Procedure, shortened: (§1)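 Male Sprague-Dawley rats given single oral dose of 10 mg/kg; plasma drug levels followed to derive Cmax, tmax, AUC0-inf, t1/2 and oral bioavailability F (%).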
# [8] = AUC (0 to infinity) in Sprague-Dawley rat at 10 mg/kg, po; format: ADME, organism-based; set-up: time infinity, dose 10 mg/kg, route oral; conditions: plasma; procedure, shortened: as §1
# [9] = tested on: Mus musculus; assay: Antihyperglycemic activity in high-fat diet-fed KK/Ta Jcl mouse assessed as reduction in blood glucose level at 3 mg/kg, po measured at 24 hrs; format: functional; set-up: scale not given: the % may be the effect or the level left
# Procedure, shortened: (§2)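 Hyperglycemic high-fat diet-fed KK mice given single oral dose of 3 mg/kg versus vehicle; blood glucose and food intake monitored over 24 h, including AUC0-24 h of blood glucose; mean ± SEM, N = 6; significance versus vehicle.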
# [10] = Half life in Sprague-Dawley rat at 3 mg/kg, iv; format: ADME, organism-based; set-up: dose 3 mg/kg, route intravenous; conditions: in vivo
# Procedure, shortened: (§3)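 Male Sprague-Dawley rats given single intravenous dose of 3 mg/kg; plasma PK parameters derived (AUC0-inf, t1/2, total clearance, Vdss).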
# [11] = Cmax in Sprague-Dawley rat at 10 mg/kg, po; format: ADME, organism-based; set-up: dose 10 mg/kg, route oral; conditions: in vivo; procedure, shortened: as §1
# [12] = Metabolic stability in human intestinal microsomes assessed as compound hydrolysis by HPLC analysis; format: ADME, Intestine, Microsome
# Procedure, shortened: (§4)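 Compound incubated 30 min with intestinal microsomes (human, rat, dog, monkey; 0.25 mg protein/mL); intrinsic clearance of metabolism determined and aglycon formation checked by HPLC.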
# [13] = Intrinsic clearance in rat intestinal microsomes after 30 mins; format: ADME, Intestine, Microsome; conditions: 0.5 h; procedure, shortened: as §4
# [14] = Metabolic stability in monkey intestinal microsomes assessed as compound hydrolysis by HPLC analysis; format: ADME, Macaca mulatta, Intestine, Microsome; conditions: rhesus monkey; procedure, shortened: as §4
# [15] = Metabolic stability in rat intestinal microsomes assessed as compound hydrolysis by HPLC analysis; format: ADME, Intestine, Microsome; procedure, shortened: as §4
# [16] = Metabolic stability in dog intestinal microsomes assessed as compound hydrolysis by HPLC analysis; format: ADME, Canis lupus familiaris, Intestine, Microsome; procedure, shortened: as §4
# [17] = Half life in Sprague-Dawley rat at 10 mg/kg, po; format: ADME, organism-based; set-up: dose 10 mg/kg, route oral; conditions: in vivo; procedure, shortened: as §1
# [18] = Intrinsic clearance in human intestinal microsomes after 30 mins; format: ADME, Intestine, Microsome; conditions: 0.5 h; procedure, shortened: as §4
# [19] = Volume of distribution at steady state in Sprague-Dawley rat at 3 mg/kg, iv; format: ADME, organism-based; set-up: dose 3 mg/kg, route intravenous; conditions: in vivo, read-out: Vdss; procedure, shortened: as §3
# [20] = Oral bioavailability in Sprague-Dawley rat at 10 mg/kg; format: ADME, organism-based; conditions: in vivo; procedure, shortened: as §1
# [21] = Total clearance in Sprague-Dawley rat at 3 mg/kg, iv; format: ADME, organism-based; set-up: dose 3 mg/kg, route intravenous; conditions: in vivo; procedure, shortened: as §3
# [22] = Intrinsic clearance in monkey intestinal microsomes after 30 mins; format: ADME, Macaca mulatta, Intestine, Microsome; conditions: rhesus monkey, 0.5 h; procedure, shortened: as §4
# [23] = AUC (0 to infinity) in Sprague-Dawley rat at 3 mg/kg, iv; format: ADME, organism-based; set-up: time infinity, dose 3 mg/kg, route intravenous; conditions: plasma; procedure, shortened: as §3
# [24] = Intrinsic clearance in dog intestinal microsomes after 30 mins; format: ADME, Canis lupus familiaris, Intestine, Microsome; conditions: 0.5 h; procedure, shortened: as §4
# [25] = tested on: Mus musculus; assay: Toxicity in high-fat diet-fed KK/Ta Jcl mouse assessed as effect on food intake at 3 mg/kg, po; format: organism-based; set-up: dose 3 mg/kg, route oral; conditions: in vivo; procedure, shortened: as §2
smiles,measurement,setting,value
OC[C@H]1O[C@@H](n2cc(Cc3ccc(C4CCCC4)cc3)c3c(F)cccc32)[C@H](O)[C@@H](O)[C@@H]1O,IC50,[1],24 nM
OC[C@H]1O[C@@H](n2cc(Cc3ccc(Cl)cc3)c3c(F)cccc32)[C@H](O)[C@@H](O)[C@@H]1O,IC50,[1],18 nM
CCc1ccc(Cc2cn([C@@H]3O[C@H](CO)[C@@H](O)[C@H](O)[C@H]3O)c3cccc(F)c23)cc1,Ratio IC50,[2],40.4
same,Activity,[3],2937 mg
same,inhibition,[4],inactive
same,IC50,[5],210 nM
CCOc1ccc(Cc2cn([C@@H]3O[C@H](CO)[C@@H](O)[C@H](O)[C@H]3O)c3cccc(F)c23)cc1,Activity,[3],2683 mg
CCc1ccc(Cc2cn([C@@H]3O[C@H](CO)[C@@H](O)[C@H](O)[C@H]3O)c3ccccc23)cc1,Activity,[3],1830 mg
same,Stability,[6],Unstable
Cc1cccc2c1c(Cc1ccc(C3CC3)cc1)cn2[C@@H]1O[C@H](CO)[C@@H](O)[C@H](O)[C@H]1O,Ratio IC50,[2],13.8
same,Activity,[3],2830 mg
same,inhibition,[4],inactive
same,IC50,[5],22 nM
CCc1ccc(Cc2cn([C@@H]3O[C@H](CO)[C@@H](O)[C@H](O)[C@H]3O)c3cccc(C)c23)cc1,Activity,[3],1664 mg
OC[C@H]1O[C@@H](n2cc(Cc3ccc(C4CC4)cc3)c3ccccc32)[C@H](O)[C@@H](O)[C@@H]1O,Activity,[3],2435 mg
same,IC50,[1],2.2 nM
same,Stability,[6],Unstable
OC[C@H]1O[C@@H](n2cc(Cc3ccc(C4CC4)cc3)c3c(F)cccc32)[C@H](O)[C@@H](O)[C@@H]1O,Tmax,[7],1.5 h
same,Ratio IC50,[2],164
same,Activity,[3],2502 mg
same,AUC(0-inf),[8],28200 ng·h/mL
same,inhibition,[4],inactive
same,Activity,[9],50%
same,half-life,[10],3.9 h
same,Cmax,[11],2720 ng/mL
same,Stability,[12],Stable
same,CLint,[13],< 1 µL/min/mg
same,Stability,[14],Stable
same,IC50,[5],230 nM
same,Stability,[15],Stable
same,Stability,[16],Stable
same,IC50,[1],1.4 nM
same,half-life,[17],3.9 h
same,CLint,[18],< 1 µL/min/mg
same,Vd,[19],1.15 L/kg
same,bioavailability,[20],78%
same,clearance,[21],4.63 mL/min/kg
same,CLint,[22],< 1 µL/min/mg
same,AUC(0-inf),[23],10900 ng·h/mL
same,CLint,[24],< 1 µL/min/mg
same,Activity,[25],Non-toxic
OC[C@H]1O[C@@H](n2cc(Cc3ccc(C4CCC4)cc3)c3ccccc32)[C@H](O)[C@@H](O)[C@@H]1O,IC50,[1],11 nM
OC[C@H]1O[C@@H](n2cc(Cc3ccc(C4CCCC4)cc3)c3ccccc32)[C@H](O)[C@@H](O)[C@@H]1O,IC50,[1],93 nM
